In ChEMBL document CHEMBL3407367 (J Med Chem, 2015):
Values after ≈ are worked out from the molar mass of the structure shown. Active and inactive are the calls of the source. The calls are words filed in the database; no cut-off is given here. Positions of bridges follow the written chain, without caps; N, C: chain ends. Non-standard residues stand in square brackets, D forms with d. Residues, ends and D or L forms follow the SMILES beside them. Trp(1-Me) = Cn1cc(C[C@H](N)C(=O)O)c2ccccc21; 1Nal = N[C@@H](Cc1cccc2ccccc12)C(=O)O

How the values were obtained:
[1] = Solubility of the compound in PBS at pH 7.4 after 24 to 48 hrs by spectrophotometry; assay type: physicochemical
Procedure, shortened: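 About 1 mg peptide put in 200 μL PBS pH 7.4 (top reportable value 5 mg/mL). Vortexed 30 s, centrifuged 13000g for 5 min. Supernatant A280 read and converted to concentration by Beer–Lambert, with extinction coefficients from Trp/Tyr count. Samples held at 4 °C and re-read at 24 and 48 h. Mean and standard deviation of three readings per sample.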

RPE [2] = assay: Inhibition of complement activation in human fetal RPE cells assessed as reduction in C5b-9 formation at 1 uM by fluorescence assay in presence of complement-competant human serum; assay type: cell-based
Procedure, shortened: (§1)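 Human fetal RPE cells from two donor lines (081309, 072810) were grown on porous supports in Miller medium with 5% FCS. Peptide (1 µM; one experiment 1, 10, 50 µM) in serum-free medium with 10% human complement serum was premixed 30 min at RT, then incubated overnight at 37 °C. Samples were PFA-fixed and sections immunostained; the confocal C5b-9/ApoE area ratio is given as % of serum-only control; n = 10; Mann–Whitney U.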

RPE [3] = assay: Inhibition of complement activation in human fetal RPE cells assessed as reduction in C5b-9 formation at 50 uM by fluorescence assay in presence of complement-competant human serum; assay type: cell-based; procedure, shortened: as §1
Complement C3 = Complement C3 (Homo sapiens, UniProt P01024); assay: Inhibition of C3 cleavage in human serum assessed as reduction in C5b-9 formation compound preincubated for 15 mins measured 1 hr post LPS stimulation by ELISA
Chain of Complement C3 (P01024 23-667 limits assumed): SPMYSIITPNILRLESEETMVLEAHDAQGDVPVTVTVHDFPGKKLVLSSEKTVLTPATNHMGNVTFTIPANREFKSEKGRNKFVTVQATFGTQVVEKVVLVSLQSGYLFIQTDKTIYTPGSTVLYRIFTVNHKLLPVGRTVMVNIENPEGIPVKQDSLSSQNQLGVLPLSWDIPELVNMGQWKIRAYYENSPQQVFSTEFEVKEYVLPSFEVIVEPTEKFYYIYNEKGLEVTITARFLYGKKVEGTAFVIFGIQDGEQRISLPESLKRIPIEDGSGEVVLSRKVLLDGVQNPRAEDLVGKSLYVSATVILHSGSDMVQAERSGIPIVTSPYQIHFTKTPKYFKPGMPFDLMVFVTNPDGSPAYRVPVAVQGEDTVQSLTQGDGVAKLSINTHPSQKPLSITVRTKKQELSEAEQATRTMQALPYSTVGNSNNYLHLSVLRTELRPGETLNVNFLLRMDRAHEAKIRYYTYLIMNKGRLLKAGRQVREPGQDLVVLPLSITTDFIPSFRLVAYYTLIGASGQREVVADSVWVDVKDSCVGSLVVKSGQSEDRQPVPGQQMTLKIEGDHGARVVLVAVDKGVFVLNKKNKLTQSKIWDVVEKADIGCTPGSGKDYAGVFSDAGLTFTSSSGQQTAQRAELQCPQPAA
Chain of Complement C3 (P01024 672-1663 limits assumed): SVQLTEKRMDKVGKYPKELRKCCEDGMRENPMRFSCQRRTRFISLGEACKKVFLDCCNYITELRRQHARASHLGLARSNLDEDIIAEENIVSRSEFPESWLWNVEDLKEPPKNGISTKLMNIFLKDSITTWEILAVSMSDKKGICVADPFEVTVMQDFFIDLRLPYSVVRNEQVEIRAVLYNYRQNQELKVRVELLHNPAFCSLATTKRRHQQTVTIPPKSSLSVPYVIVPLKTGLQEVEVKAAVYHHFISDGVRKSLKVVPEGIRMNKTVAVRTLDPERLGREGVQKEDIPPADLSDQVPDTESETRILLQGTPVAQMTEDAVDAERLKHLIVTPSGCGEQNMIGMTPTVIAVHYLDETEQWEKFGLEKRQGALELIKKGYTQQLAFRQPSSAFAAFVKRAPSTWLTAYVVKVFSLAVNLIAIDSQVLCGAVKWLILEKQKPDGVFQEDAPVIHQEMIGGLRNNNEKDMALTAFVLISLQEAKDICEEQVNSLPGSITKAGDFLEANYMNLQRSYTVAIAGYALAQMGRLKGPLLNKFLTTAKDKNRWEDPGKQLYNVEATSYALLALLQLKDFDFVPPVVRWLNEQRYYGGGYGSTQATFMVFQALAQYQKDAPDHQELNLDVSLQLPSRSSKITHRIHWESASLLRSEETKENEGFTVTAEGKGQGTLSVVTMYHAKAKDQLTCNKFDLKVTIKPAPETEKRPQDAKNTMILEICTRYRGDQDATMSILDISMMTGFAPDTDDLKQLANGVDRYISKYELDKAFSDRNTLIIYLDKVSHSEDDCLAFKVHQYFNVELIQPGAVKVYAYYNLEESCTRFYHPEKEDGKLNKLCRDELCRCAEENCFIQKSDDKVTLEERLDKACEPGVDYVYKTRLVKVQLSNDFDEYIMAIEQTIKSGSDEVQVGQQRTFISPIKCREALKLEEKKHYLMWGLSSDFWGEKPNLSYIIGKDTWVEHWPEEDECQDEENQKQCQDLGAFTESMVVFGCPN

SMILES	solubility [1] [µg/mL]	inhibition (RPE [2])	further results
CC[C@H](C)[C@H](N)C(=O)N[C@H]1CSSC[C@@H](C(=O)N[C@H](C(N)=O)[C@@H](C)O)NC(=O)[C@H](CCCN=C(N)N)NC(=O)[C@H](Cc2cnc[nH]2)NC(=O)[C@H](Cc2cnc[nH]2)NC(=O)CNC(=O)[C@H](Cc2c[nH]c3ccccc23)NC(=O)[C@H](CC(=O)O)NC(=O)[C@H](CCC(N)=O)NC(=O)[C@H](C(C)C)NC(=O)[C@H](C(C)C)NC1=O [COMPSTATIN]	4500 (≈ 2900 µM)		
CC(=O)N[C@@H](CC(N)=O)C(=O)N[C@@H](CCCNC(=N)N)C(=O)N[C@@H](CC(C)C)C(=O)N[C@H]1CSSC[C@@H](C(=O)N[C@H](C(N)=O)[C@@H](C)O)NC(=O)[C@H](CCCNC(=N)N)NC(=O)[C@H](Cc2cnc[nH]2)NC(=O)[C@H](Cc2cccc3ccccc23)NC(=O)CNC(=O)[C@H](Cc2c[nH]c3ccccc23)NC(=O)[C@H](CC(=O)O)NC(=O)[C@H](CCC(N)=O)NC(=O)[C@H](Cc2c[nH]c3ccccc23)NC(=O)[C@H](C(C)C)NC1=O (Ac-NRLCVWQDWG[1Nal]HRCT-NH2; disulfide 4-14)		Active	
CC[C@H](C)[C@H](NC(=O)[C@H](CO)NC(=O)[C@H](CCCNC(=N)N)NC(C)=O)C(=O)N[C@H]1CSSC[C@@H](C(=O)N[C@H](C(N)=O)[C@@H](C)O)NC(=O)[C@H](CCCNC(=N)N)NC(=O)[C@H](Cc2cnc[nH]2)NC(=O)[C@H](C)NC(=O)CNC(=O)[C@H](Cc2c[nH]c3ccccc23)NC(=O)[C@H](CC(=O)O)NC(=O)[C@H](CCC(N)=O)NC(=O)[C@H](Cc2ccc(O)cc2)NC(=O)[C@H](C(C)C)NC1=O	5000 (≈ 2730 µM)	Active	
CC[C@H](C)[C@H](NC(C)=O)C(=O)N[C@H]1CSSC[C@@H](C(=O)N[C@H](C(N)=O)[C@@H](C)O)NC(=O)[C@H](CCCNC(=N)N)NC(=O)[C@H](Cc2cnc[nH]2)NC(=O)[C@H](C)NC(=O)CNC(=O)[C@H](Cc2c[nH]c3ccccc23)NC(=O)[C@H](CC(=O)O)NC(=O)[C@H](CCC(N)=O)NC(=O)[C@H](Cc2c[nH]c3ccccc23)NC(=O)[C@H](C(C)C)NC1=O	3200 (≈ 1980 µM)	Active	
CC[C@H](C)[C@H](NC(C)=O)C(=O)N[C@H]1CSSC[C@@H](C(=O)N[C@H](C(N)=O)[C@@H](C)O)NC(=O)[C@H](CCCNC(=N)N)NC(=O)[C@H](Cc2cnc[nH]2)NC(=O)[C@H](C)NC(=O)CNC(=O)[C@H](Cc2c[nH]c3ccccc23)NC(=O)[C@H](CC(=O)O)NC(=O)[C@H](CCC(N)=O)NC(=O)[C@H](Cc2cn(C)c3ccccc23)NC(=O)[C@H](C(C)C)NC1=O	1900 (≈ 1170 µM)		
CC[C@H](C)[C@H](N)C(=O)N[C@H]1CSSC[C@@H](C(=O)N[C@H](C(N)=O)[C@@H](C)O)NC(=O)[C@H](CCCNC(=N)N)NC(=O)[C@H](Cc2cnc[nH]2)NC(=O)[C@H](Cc2cnc[nH]2)NC(=O)CNC(=O)[C@H](Cc2c[nH]c3ccccc23)NC(=O)[C@H](CC(=O)O)NC(=O)[C@H](CCC(N)=O)NC(=O)[C@H](C(C)C)NC(=O)[C@H](C(C)C)NC1=O			inhibition (RPE [3]): Active
CC[C@H](C)[C@H](NC(C)=O)C(=O)N[C@H]1CSSC[C@@H](C(=O)N[C@H](C(N)=O)[C@@H](C)O)NC(=O)[C@H](CCCNC(=N)N)NC(=O)[C@H](Cc2cnc[nH]2)NC(=O)[C@H](Cc2cccc3ccccc23)NC(=O)CNC(=O)[C@H](Cc2c[nH]c3ccccc23)NC(=O)[C@H](CC(=O)O)NC(=O)[C@H](CCC(N)=O)NC(=O)[C@H](Cc2c[nH]c3ccccc23)NC(=O)[C@H](C(C)C)NC1=O (Ac-ICVWQDWG[1Nal]HRCT-NH2; disulfide 2-12)	100 (≈ 57.5 µM)		
CC[C@H](C)[C@H](NC(C)=O)C(=O)N[C@H]1CSSC[C@@H](C(=O)N[C@H](C(N)=O)[C@@H](C)O)NC(=O)[C@H](CCCNC(=N)N)NC(=O)[C@H](Cc2cnc[nH]2)NC(=O)[C@H](Cc2cccc3ccccc23)NC(=O)CNC(=O)[C@H](Cc2c[nH]c3ccccc23)NC(=O)[C@H](CC(=O)O)NC(=O)[C@H](CCC(N)=O)NC(=O)[C@H](Cc2cn(C)c3ccccc23)NC(=O)[C@H](C(C)C)NC1=O (Ac-ICV[Trp(1-Me)]QDWG[1Nal]HRCT-NH2; disulfide 2-12)	100 (≈ 57 µM)		IC50 (Complement C3): 4 µM
CC[C@H](C)[C@H](NC(C)=O)C(=O)N[C@H]1CSSC[C@@H](C(=O)N[C@H](C(N)=O)[C@@H](C)O)NC(=O)[C@H](CCCNC(=N)N)NC(=O)[C@H](Cc2cnc[nH]2)NC(=O)[C@](C)(CC)NC(=O)CNC(=O)[C@H](Cc2c[nH]c3ccccc23)NC(=O)[C@H](CC(=O)O)NC(=O)[C@H](CCC(N)=O)NC(=O)[C@H](Cc2c[nH]c3ccccc23)NC(=O)[C@H](C(C)C)NC1=O		Active	
CC(=O)N[C@@H](CC(N)=O)C(=O)N[C@@H](CCCNC(=N)N)C(=O)N[C@@H](CC(C)C)C(=O)N[C@H]1CSSC[C@@H](C(=O)N[C@H](C(N)=O)[C@@H](C)O)NC(=O)[C@H](CCCNC(=N)N)NC(=O)[C@H](Cc2cnc[nH]2)NC(=O)[C@H](C)NC(=O)CNC(=O)[C@H](Cc2c[nH]c3ccccc23)NC(=O)[C@H](CC(=O)O)NC(=O)[C@H](CCC(N)=O)NC(=O)[C@H](Cc2c[nH]c3ccccc23)NC(=O)[C@H](C(C)C)NC1=O (Ac-NRLCVWQDWGAHRCT-NH2; disulfide 4-14)		Active	
CC[C@H](C)[C@H](NC(=O)[C@H](CO)NC(=O)[C@H](CCCNC(=N)N)NC(C)=O)C(=O)N[C@H]1CSSC[C@@H](C(=O)N[C@H](C(N)=O)[C@@H](C)O)NC(=O)[C@H](CCCNC(=N)N)NC(=O)[C@H](Cc2cnc[nH]2)NC(=O)[C@H](C)NC(=O)CNC(=O)[C@H](Cc2c[nH]c3ccccc23)NC(=O)[C@H](CC(=O)O)NC(=O)[C@H](CCC(N)=O)NC(=O)[C@H](Cc2cccc3ccccc23)NC(=O)[C@H](C(C)C)NC1=O (Ac-RSICV[1Nal]QDWGAHRCT-NH2; disulfide 4-14)		Active	
